OX1R antag-1: blocks the human orexin 1 receptor; O43613; CHO/OX1R cells, Fluo-8 calcium fluorescence, orexin A; inhibition, % at 5 µM; 0.43% of 330,000 active; AID 434989;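 active means inhibition above its plate's threshold, mean inhibition of all tested compounds on the plate plus 3 SD, cut at about 37% in these data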
Target sequence (O43613 whole entry, looked up): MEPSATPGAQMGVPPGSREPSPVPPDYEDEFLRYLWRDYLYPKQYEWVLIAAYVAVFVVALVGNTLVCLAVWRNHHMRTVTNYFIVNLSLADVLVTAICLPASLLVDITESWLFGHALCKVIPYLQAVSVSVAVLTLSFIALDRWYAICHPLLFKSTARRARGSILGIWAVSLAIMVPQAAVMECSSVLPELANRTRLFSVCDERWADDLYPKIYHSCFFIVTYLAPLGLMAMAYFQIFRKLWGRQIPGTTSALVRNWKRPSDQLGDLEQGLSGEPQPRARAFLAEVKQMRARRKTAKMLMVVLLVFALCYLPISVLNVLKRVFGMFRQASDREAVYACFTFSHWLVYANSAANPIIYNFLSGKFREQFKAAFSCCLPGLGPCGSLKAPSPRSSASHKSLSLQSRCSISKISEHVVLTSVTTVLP
CHO parental Ca: counter-screen: ATP calcium response change in parental CHO cells. parental CHO-K1, ATP-induced calcium, Fluo-8 fluorescence. inhibition, % at 5.6 µM. 0.63% of 330,000 active;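 active means inhibition above that plate's mean sample inhibition plus 3 SD, cut at about 26% in these data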
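Material: parental CHO cells / Compound: single nominal dose of 5.6 µM per compound / Signal: Fluo-8 fluorescence / Replicates: singlicate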
OX1R antag-2: OX1R (human) antagonism. O43613. OX1R-expressing cells, FRET antagonist read-out. inhibition, % at 6.6 µM. 1.8% of 330,000 active. AID 485270; in the data active means inhibition mostly above about 38%, no sharp cut-off; inactive means mostly below about 40%
TAAR1 antag: human TAAR1 antagonism. inhibition, % at 3 µM. 1.5% of 360,000 active. CHO RD-HGA16 TAAR1, Fluo-8 calcium fluorescence, antagonist;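 active means inhibition above a per-plate cutoff, the mean inhibition of test compounds on that plate plus 3 SD, cut at about 49% in these data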
Target sequence (Q96RJ0 whole entry, looked up): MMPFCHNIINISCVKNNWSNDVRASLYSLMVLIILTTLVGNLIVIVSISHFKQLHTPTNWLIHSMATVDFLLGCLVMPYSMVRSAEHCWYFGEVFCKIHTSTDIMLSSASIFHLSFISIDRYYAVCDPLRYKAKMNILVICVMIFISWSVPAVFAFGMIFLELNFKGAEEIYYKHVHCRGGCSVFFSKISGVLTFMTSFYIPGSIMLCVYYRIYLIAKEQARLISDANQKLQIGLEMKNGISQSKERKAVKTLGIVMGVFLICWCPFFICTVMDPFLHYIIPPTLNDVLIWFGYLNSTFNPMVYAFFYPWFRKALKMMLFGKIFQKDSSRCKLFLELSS
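Test system – hTAAR1-expressing CHO RD-HGA16 cells, Gα16-coupled · Also added – β-PEA at EC80 concentration, post-compound challenge · Compound – 3 µM, single point · Incubation – dye loading 75 min at 37 °C, then 30 min room temperature · Measured by – Fluo-8 intracellular calcium dye fluorescence, real-time kinetic reads · Benchmarks – vehicle and agonist controls · Replicates – singlicate, one well per test compound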
TAAR1 agonist: agonists of human TAAR1. 0.99% of 360,000 active. activation, % at 3 µM. CHO RD-HGA16 TAAR1, Fluo-8 calcium fluorescence; vehicle wells 0%, saturating PEA agonist 100%. Q96RJ0;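 active means activation above the mean activation of all test compounds in the run plus 3 SD, cut at about 38% in these data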
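Repeats: no replicates (n 1) | Material: CHO-derived RD-HGA16 cells with stable Gα16 and human TAAR1 | Technique: Kinetic Fluo-8 calcium fluorescence | Schedule: 17-24 h seeding, 75 min 37 °C dye, 30 min RT | Evaluation: % activation from peak over basal fluorescence ratio, DMSO-to-PEA scaled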
OX1R Ca confirm: OX1R (human) antagonism, confirmed; inhibition, % at 5 µM; CHO/OX1R cells, orexin A calcium Fluo-8 fluorescence; shares compounds with OX1R antag-1; 38% of 1,100 active; in the data active means inhibition above about 29%
CHO Ca counter: counter-screen: parental CHO calcium response change, triplicate; shares compounds with OX1R antag-1; parental CHO-K1, ATP-induced calcium, Fluo-8 fluorescence; inhibition, % at 5.6 µM; 9.3% of 1,100 active;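 active means inhibition above a per-plate limit, the mean inhibition of that plate's test compounds plus 3 SD, cut at about 25% in these data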
OX1R HTRF conf: confirmation of human orexin 1 receptor antagonists, HTRF format | shares compounds with OX1R antag-2 | 49% of 1,800 active | inhibition, % at 6.6 µM | AID 492964 | OX1R-expressing cells, HTRF antagonist assay; in the data active means inhibition above about 55%;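 further: CHO cells expressing OX1R stimulated with orexin A at about EC80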
CHO-K1 HTRF cnt: signal in parental CHO-K1 cells, OX1R antagonist counter-screen; shares compounds with OX1R antag-2; HTRF counterscreen; inhibition, % at 6.6 µM; 48% of 1,800 active; in the data active means inhibition above about 17%
Large screens that a line does not name were inactive (follow-up assays come after a bar, where shown). A selection: hits, their analogues and other compounds. The true share with any hit is near 3.9%.

S=c1[nH]nc(-c2cc(-c3ccccc3)n[nH]2)n1/N=C/c1cccs1	OX1R antag-1 53, OX1R antag-2 88 | OX1R Ca confirm inactive | CHO Ca counter inactive | OX1R HTRF conf 62 | CHO-K1 HTRF cnt inactive
COc1cccc(C(=O)Nc2nnc(S(=O)(=O)Nc3cccc(C)c3)s2)c1	OX1R antag-2 89 | OX1R Ca confirm 41 | CHO Ca counter inactive | OX1R HTRF conf 75 | CHO-K1 HTRF cnt inactive
O=C(Nc1cc(Sc2ccccn2)cc([N+](=O)[O-])c1)c1ccc(Cl)cc1	OX1R antag-2 94 | OX1R Ca confirm inactive | CHO Ca counter inactive | OX1R HTRF conf inactive | CHO-K1 HTRF cnt inactive
O=C(NCC(=O)N1CCCC1)NN=Cc1ccccc1O	none (no result: OX1R antag-1, CHO parental Ca, OX1R antag-2)
CC(C)c1onc(C(=O)NC2CCCCC2)c1[N+](=O)[O-]	none
O=C(Nc1cccc(F)c1)C1CCCN1S(=O)(=O)c1cccc2cccnc12 (stereo not given)	OX1R antag-2 71 | OX1R Ca confirm 31 | CHO Ca counter inactive | OX1R HTRF conf 89 | CHO-K1 HTRF cnt inactive
COc1cccc(NC(=O)[C@@H]2CCCN2S(=O)(=O)c2cccc3cccnc23)c1	OX1R antag-1 47, OX1R antag-2 84 | OX1R Ca confirm 50 | CHO Ca counter inactive | OX1R HTRF conf 84 | CHO-K1 HTRF cnt inactive
COc1ccc(OC)c(CN2C(=O)c3ccccc3C2c2nnnn2C2CCCC2)c1 (stereo not given)	none (no result: OX1R antag-1, CHO parental Ca, OX1R antag-2)
O=C(NCc1ccccn1)[C@@H]1CCCN1C(=O)[C@@H]1CCCN1C(=O)c1ccc(Cl)cc1	none (no result: OX1R antag-1, CHO parental Ca, OX1R antag-2)
COc1cc(OC)c(-c2nc3ccccc3s2)cc1OC	OX1R antag-1 54, OX1R antag-2 94 | OX1R Ca confirm 36 | CHO Ca counter inactive | OX1R HTRF conf 93 | CHO-K1 HTRF cnt inactive
COC(=O)c1ccccc1NC(=O)c1sc(=S)n(C)c1N	OX1R antag-1 78, OX1R antag-2 93 | OX1R Ca confirm 97 | CHO Ca counter inactive | OX1R HTRF conf 94 | CHO-K1 HTRF cnt inactive
Cc1nc2c(ccc3nc(NC(=O)Cc4cccc5ccccc45)sc32)s1	OX1R antag-1 56, OX1R antag-2 90 | OX1R Ca confirm 64 | CHO Ca counter inactive | OX1R HTRF conf 90 | CHO-K1 HTRF cnt inactive
CCc1nc2ccc(C(=O)NCc3ccccc3OC)cn2c1N(CC)CCOC	none (no result: OX1R antag-1, CHO parental Ca, OX1R antag-2)
COC(=O)c1ccccc1NC(=O)C1CCN(C(=O)c2ccc(OC)cc2)CC1	none
COc1ccc(OCC(=O)Nc2ccc(NC(=O)c3cccs3)c(OC)c2)cc1	none
O=C(C1=C(O)C(=O)N(CCN2CCOCC2)C1c1ccc(F)cc1)c1cccs1 (stereo not given)	none (no result: OX1R antag-1, CHO parental Ca, OX1R antag-2)
COc1ccc(C)cc1NC(=O)C1CCCN(S(=O)(=O)c2cccc3cccnc23)C1 (stereo not given)	OX1R antag-2 79 (no result: TAAR1 antag, TAAR1 agonist) | OX1R Ca confirm inactive | CHO Ca counter inactive | OX1R HTRF conf 80 | CHO-K1 HTRF cnt inactive
O=C(Nc1ccc(F)cc1)C1CCCN(S(=O)(=O)c2cccc3cccnc23)C1 (stereo not given)	none
COc1cc(/C=C2/SC(=NCc3ccccc3)N(Cc3ccccc3)C2=O)ccc1O	none
Cc1cc(C)c2c(N)c(C(=O)N/N=C/c3cccs3)sc2n1	OX1R antag-1 53, OX1R antag-2 85 | OX1R Ca confirm inactive | CHO Ca counter inactive | OX1R HTRF conf 95 | CHO-K1 HTRF cnt inactive
Cc1c(C(=O)OCC(=O)NCCN2C(=O)CSC2=O)oc2c1ccc1ccccc12	OX1R antag-2 77 | OX1R Ca confirm 33 | CHO Ca counter inactive | OX1R HTRF conf 88 | CHO-K1 HTRF cnt inactive
Cc1[nH]c2ccccc2c1C(=O)CSc1nc2ccccc2[nH]1	OX1R antag-1 54, OX1R antag-2 80, TAAR1 antag 55 | OX1R Ca confirm 38 | CHO Ca counter inactive | OX1R HTRF conf 91 | CHO-K1 HTRF cnt inactive
COc1ccc(-c2nc3ccccc3s2)cc1O	OX1R antag-1 85, OX1R antag-2 112 | OX1R Ca confirm 37 | CHO Ca counter inactive | OX1R HTRF conf 98 | CHO-K1 HTRF cnt inactive
O=C(NC1CCCC1)C(c1ccc(F)cc1)N1CCC(O)(c2ccc(Cl)cc2)CC1 (stereo not given)	none (no result: OX1R antag-1, CHO parental Ca, OX1R antag-2)
Cc1ccc(S(=O)(=O)N(CC(=O)Nc2cccc(N(C)S(C)(=O)=O)c2)c2ccc(Cl)c(Cl)c2)cc1	none
CC(NCC(=O)Nc1ccccc1C(=O)NC1CC1)c1ccc(F)cc1F (stereo not given)	OX1R antag-1 57, OX1R antag-2 68 | OX1R Ca confirm 44 | CHO Ca counter inactive | OX1R HTRF conf 87 | CHO-K1 HTRF cnt inactive
CCC(C)(C)NC(=O)C1CCC(CNS(=O)(=O)c2cccc3nsnc23)CC1 (stereo not given)	none (no result: TAAR1 antag, TAAR1 agonist)
CC(=O)Nc1cccc(-c2nc3ccccc3s2)c1	OX1R antag-2 76 | OX1R Ca confirm inactive | CHO Ca counter inactive | OX1R HTRF conf inactive | CHO-K1 HTRF cnt inactive
CCOC(=O)C1=C(COC(=O)c2cc([N+](=O)[O-])ccc2Cl)NC(=O)NC1C (stereo not given)	none (no result: OX1R antag-1, CHO parental Ca, OX1R antag-2)
CC(CSc1nc2ccccc2s1)Cn1c(N2CCCC2)nc2c1c(=O)[nH]c(=O)n2C (stereo not given)	OX1R antag-1 61, OX1R antag-2 94 | OX1R Ca confirm 35 | CHO Ca counter inactive | OX1R HTRF conf 87 | CHO-K1 HTRF cnt inactive
Cc1c2ccccc2nc2c(F)c(N(C)C)c(F)c(F)c12	OX1R antag-1 50, OX1R antag-2 82 | OX1R Ca confirm 71 | CHO Ca counter inactive | OX1R HTRF conf 93 | CHO-K1 HTRF cnt inactive
Cc1cccc(Nc2ccc3nonc3c2[N+](=O)[O-])c1C	none
COC(=O)C1=C(C)N(Cc2cccc(C(F)(F)F)c2)C(=NCc2cc(OC)c(OC)c(OC)c2)NC1c1cccc(C(F)(F)F)c1 (stereo not given)	none (no result: OX1R antag-1, CHO parental Ca, OX1R antag-2)
CN(Cc1ccccc1)C(=O)CSc1nnc(-c2ccco2)n1-c1ccccc1	OX1R antag-2 41 | OX1R Ca confirm inactive | CHO Ca counter inactive | OX1R HTRF conf inactive | CHO-K1 HTRF cnt inactive
COC(=O)C(C(C)=O)C1=C/C(=N\S(=O)(=O)c2ccc(C)cc2)c2ccccc2C1=O (stereo not given)	OX1R antag-1 97, OX1R antag-2 106 (no result: TAAR1 antag, TAAR1 agonist) | OX1R Ca confirm 50 | CHO Ca counter inactive | OX1R HTRF conf 94 | CHO-K1 HTRF cnt inactive
O=[N+]([O-])c1cc(-c2ccccc2)cc([N+](=O)[O-])c1O	none (no result: OX1R antag-1, CHO parental Ca, OX1R antag-2)
COc1ccc(C)cc1NC(=O)c1ccccc1NS(=O)(=O)c1ccc(Cl)s1	OX1R antag-2 62 | OX1R Ca confirm inactive | CHO Ca counter 46 | OX1R HTRF conf inactive | CHO-K1 HTRF cnt inactive

High-throughput results deposited in PubChem by The Scripps Research Institute Molecular Screening Center.
